Values after ≈ are worked out from the molar mass of the structure shown. Non-standard residues stand in square brackets, D forms with d. Residues, ends and D or L forms follow the SMILES beside them. *: point of attachment. FITC = O=C1OC2(c3ccc(O)cc3Oc3cc(O)ccc32)c2ccc(NC(=S)*)cc21; Pra = C#CC[C@H](N)C(=O)O; βAla = NCCC(=O)O
Assay: Dynamic light scattering
Assay type: physicochemical
Conditions: PBS with 1% DMSO
Method in brief: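 Salicylaldehyde-tagged peptide and its alkyne precursor were dissolved in DMSO at several concentrations, then diluted 1:100 into PBS. Final samples were 5 µM, 125 nM and 10 nM in PBS (+1% DMSO). Aggregation was assessed by dynamic light scattering.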

C#CC[C@H](NC(=O)[C@H](Cc1ccccc1)NC(=O)CCNC(=S)Nc1ccc2c(c1)C(=O)OC21c2ccc(O)cc2Oc2cc(O)ccc21)C(=O)N[C@@H](C)C(=O)N[C@@H](CC(C)C)C(=O)N[C@@H](CC(=O)O)C(=O)N[C@@H](Cc1c[nH]c2ccccc12)C(=O)N[C@@H](CO)C(=O)N[C@@H](Cc1c[nH]c2ccccc12)C(=O)N[C@@H](CC(C)C)C(=O)N[C@@H](CCC(N)=O)C(=O)N[C@H](C(=O)N[C@@H](CCC(=O)O)C(N)=O)[C@@H](C)O [Compound 6] ({FITC-βAla}-F[Pra]ALDWSWLQTE-NH2)
solubility kinetic: 0.125 µM (≈ 0.244 µg/mL)

From publication PMC12694607 (RSC Chemical Biology, 2025)
